Laboratory results as given in ChEMBL document CHEMBL1131010, “Inhibition of human neutrophil elastase. 4. Design, synthesis, X-ray crystallographic analysis, and structure-activity relationships for a series of P2-modified, orally active peptidyl pentafluoroethyl ketones” (J Med Chem, 1998).

Columns and labels:
Format in all cases: functional, Cricetulus griseus
Cricetinae gen. sp. [1] = assay: In vivo HNE inhibitory activity of lung hemorrhage in 6-8 hamsters; parameters: concentration or dose not given beside the values
In short: (§1)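 Hamsters dosed orally at 1, 1.5, 2 or 4 h before intratracheal instillation of HNE (25 µg). Animals were killed 1 h after HNE and lungs lavaged with saline. BAL hemoglobin was read spectrophotometrically at 536-546 nm. % inhibition of hemorrhage is relative to vehicle-treated animals, given as mean ± SEM of 6-8 hamsters, with p < 0.05 as significance.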

Cricetinae gen. sp. [2] = assay: In vivo percent inhibition of lung hemorrhage in 6-8 hamsters after administration of 25 mg/kg 1 hr before intratracheal instillation of HNE (25 ug); in short: as §1
Cricetinae gen. sp. [3] = assay: In vivo percent inhibition of lung hemorrhage in 6-8 hamsters administration of 25 mg/kg 2 hr before intratracheal instillation of HNE (25 ug); in short: as §1
Cricetinae gen. sp. [4] = assay: In vivo percent inhibition of lung hemorrhage in 6-8 hamsters administration of 25 mg/kg 1 hr before intratracheal instillation of HNE (25 ug); in short: as §1
Cricetinae gen. sp. [5] = assay: In vivo percent inhibition of lung hemorrhage in 6-8 hamsters administration of 25 mg/kg 1 hour before intratracheal instillation of HNE (25 ug); in short: as §1
Cricetinae gen. sp. [6] = assay: In vivo percent inhibition of lung hemorrhage in 6-8 hamsters administration of 25 mg/kg 2 hours before intratracheal instillation of HNE (25 ug); in short: as §1
Cricetinae gen. sp. [7] = assay: In vivo percent inhibition of lung hemorrhage in 6-8 hamsters administration of 25 mg/kg 4 hr before intratracheal instillation of HNE (25 ug); in short: as §1

| Compound | Inhibition (Cricetinae gen. sp. [1]) [%] | other results |
| --- | --- | --- |
| CC(C)C(NC(=O)[C@@H]1CSCN1C(=O)[C@@H](NC(=O)c1ccc(C(=O)N2CCOCC2)cc1)C(C)C)C(=O)C(F)(F)C(F)(F)F (stereo not given in full) | 0 | – |
| CC(C)C(NC(=O)[C@H]1CC(OCc2ccccc2)CN1C(=O)[C@@H](NC(=O)c1ccc(C(=O)N2CCOCC2)cc1)C(C)C)C(=O)C(F)(F)C(F)(F)F (stereo not given in full) | 7 | – |
| CC(C)C(NC(=O)[C@H]1CCN1C(=O)[C@@H](NC(=O)c1ccc(C(=O)N2CCOCC2)cc1)C(C)C)C(=O)C(F)(F)C(F)(F)F (stereo not given in full) | 79 | inhibition in vivo at 25 mg/kg (Cricetinae gen. sp. [2]): 57% |
| CC(C)C(NC(=O)[C@@H]1CCCN1C(=O)[C@@H](NC(=O)c1ccc(C(=O)N2CCOCC2)cc1)C(C)C)C(=O)C(F)(F)C(F)(F)F (stereo not given in full) | 74 | – |
| CC(C)C(NC(=O)C1CCCCN1C(=O)[C@@H](NC(=O)c1ccc(C(=O)N2CCOCC2)cc1)C(C)C)C(=O)C(F)(F)C(F)(F)F (stereo not given in full) | 54 | inhibition in vivo at 25 mg/kg (Cricetinae gen. sp. [3]): 39%; inhibition in vivo at 25 mg/kg (Cricetinae gen. sp. [4]): 43% |
| CC(C)C(NC(=O)[C@@H]1CCCN1C(=O)[C@@H](NC(=O)c1ccc(C(=O)N2CCOCC2)cc1)C(C)C)C(=O)C(F)(F)C(F)(F)C(F)(F)F (stereo not given in full) | 47 | inhibition in vivo at 25 mg/kg (Cricetinae gen. sp. [5]): 30%; inhibition in vivo at 25 mg/kg (Cricetinae gen. sp. [6]): 25% |
| CC(C)C(NC(=O)C1CC(O)CN1C(=O)[C@@H](NC(=O)c1ccc(C(=O)N2CCOCC2)cc1)C(C)C)C(=O)C(F)(F)C(F)(F)F (stereo not given in full) | 0 | – |
| CC(=O)OC1CC(C(=O)NC(C(=O)C(F)(F)C(F)(F)F)C(C)C)N(C(=O)[C@@H](NC(=O)c2ccc(C(=O)N3CCOCC3)cc2)C(C)C)C1 (stereo not given in full) | 0 | inhibition in vivo at 25 mg/kg (Cricetinae gen. sp. [7]): 0%; inhibition in vivo at 25 mg/kg (Cricetinae gen. sp. [3]): 0% |
